One molecule from ChEMBL document CHEMBL2086325, “Suppression of autoimmune arthritis by Celastrus-derived Celastrol through modulation of pro-inflammatory chemokines” (Bioorg Med Chem, 2012) can be followed below.

Activity calls are given as the source filed them. The calls are words filed in the database; no cut-off is given here.

The subject of test [1] is Rattus norvegicus. Description: Antiarthritic effect in Lewis rat adjuvant-induced arthritis model lymph node cells restimulated with sonicated Mtb post isolation assessed as reduction in GRO/KC production at 200 ug, ip starting from arthritis onset and continued uninterrupted until study end by cytokine multiplex assay. It is filed as functional, organism-based. In short, it runs like this: (§1)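 Male Lewis rats were immunized s.c. with heat-killed Mtb H37Ra (1.5 mg/rat) in mineral oil. From arthritis onset they received 200 μg/rat i.p. daily (DMSO stock diluted in PBS); controls got 1.2% DMSO in PBS. On d 18, draining lymph node or synovial-infiltrating cells were cultured at 1.5 × 10^6/well in 2% FBS medium ± sonicated Mtb (10 μg/ml) for 24 h. Supernatants were analysed by multiplex.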

For test [2], the system named is Rattus norvegicus. In words: Antiarthritic effect in Lewis rat adjuvant-induced arthritis model lymph node cells restimulated with sonicated Mtb post isolation assessed as reduction in MCP1 production at 200 ug, ip starting from arthritis onset and continued uninterrupted until study end by cytokine multiplex assay. It counts as functional, organism-based. The method in brief:
as §1

The test system of test [3] is Rattus norvegicus. In words: Antiarthritic effect in Lewis rat adjuvant-induced arthritis model lymph node cells restimulated with sonicated Mtb post isolation assessed as reduction in TNFalpha production at 200 ug, ip starting from arthritis onset and continued uninterrupted until study end by cytokine multiplex assay. It is filed as functional, organism-based. In short, it runs like this:
as §1

The species named for test [4] is Rattus norvegicus. Description: Antiarthritic effect in sonicated Mtb-stimulated spleen adherent cells isolated from Lewis rat adjuvant-induced arthritis model assessed as reduction in MCP1 production pre-incubated with compound for 30 mins before stimulation with sonicated-Mtb for 48 hrs by multiplex assay. It is filed as functional, tissue-based.
The species entered for test [5] is Rattus norvegicus. In words: Antiarthritic effect in sonicated Mtb-stimulated spleen adherent cells isolated from Lewis rat adjuvant-induced arthritis model assessed as reduction in MIP-1alpha production pre-incubated with compound for 30 mins before stimulation with sonicated-Mtb for 48 hrs by multiplex assay. It is filed as functional, tissue-based.
Test [6] is filed under the species Rattus norvegicus. Description: Antiarthritic effect in IL-1beta-stimulatedspleen adherent cells isolated from Lewis rat adjuvant-induced arthritis model assessed as reduction in MCP1 production pre-incubated with compound for 30 mins before stimulation with IL-1beta for 48 hrs by multiplex assay. It counts as functional, tissue-based. To be noted: Spleen.
Test [7] is filed under the species Rattus norvegicus. Description: Antiarthritic effect in IL-1beta-stimulatedspleen adherent cells isolated from Lewis rat adjuvant-induced arthritis model assessed as reduction in MIP-1alpha production pre-incubated with compound for 30 mins before stimulation with IL-1beta for 48 hrs by multiplex assay. The conditions noted are these: Spleen. It is filed as functional, tissue-based.

The subject of test [8] is Rattus norvegicus. In words: Antiarthritic effect in Lewis rat adjuvant-induced arthritis model spleen adherent cells restimulated with sonicated Mtb post isolation assessed as reduction in TNFalpha production at 200 ug, ip starting from arthritis onset and continued uninterrupted until study end by cytokine multiplex assay. It counts as functional, organism-based. In short, it runs like this:
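Mtb-immunized male Lewis rats were dosed 200 μg/rat i.p. daily from arthritis onset (vehicle: 1.2% DMSO/PBS). Spleen adherent cells were prepared on d 18, plated at 1.5 × 10^6/well in 2% FBS medium and restimulated with sonicated Mtb (10 μg/ml) for 24 h. Supernatant chemokines and cytokines were measured by Luminex multiplex. Mean ± SD of triplicates from 4–5 rats.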

Regarding `CC1=C(O)C(=O)C=C2C1=CC=C1[C@@]2(C)CC[C@@]2(C)[C@@H]3C[C@](C)(C(=O)O)CC[C@]3(C)CC[C@]12C` [CELASTROL], the result in the test on Rattus norvegicus [1], in the test on Rattus norvegicus [2] and in the test on Rattus norvegicus [3] was inactive. Besides, the Activity entry in the test listed under Rattus norvegicus [4], in the test listed under Rattus norvegicus [5], in the test listed under Rattus norvegicus [6] and in the test filed under Rattus norvegicus [7] was “Dose-dependent effect” in each case. The outcome in the test on Rattus norvegicus [8] was Active.
